Assay results as given in article PMC9660540 (Clinical Cancer Research, 2022).
Like-named read-outs stand apart in the source and are kept apart here.

Tests used:
Type in all cases: in vivo, human
[1] = Causally related adverse events, phase Ia/Ib study in patients with solid tumors
How it was run: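 Expansion cohorts received nanosuspension at 100 mg once daily. The safety set was all patients given ≥1 dose, classified by the treatment actually received. Treatment was delayed or reduced for grade ≥3 or clinically significant nonhematologic toxicity.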

[2] = tested on: metastatic castration-resistant prostate cancer (mCRPC)
How it was run: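 For the signature, baseline whole-blood RNA (PAXgene) was hybridized (25–100 ng) to a 770-gene NanoString panel and ComBat batch-corrected. The score was the median of normalized log2 expression of 14 adenosine genes; the cohort median split high from low.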

[3] = tested on: metastatic castration-resistant prostate cancer (mCRPC); experiment: PSA response in patients with mCRPC

With `Cc1cc(-c2nnc(N)nc2-c2ccc(F)cc2)cc(Cl)n1` [AZD4635] the “Causally related AE grade ≥3: Blood creatinine increased” value ([1]; Other Post-IO) was 0 n (%), the “Causally related AE grade ≥3: CRP increased” value ([1]; Other Post-IO) was 0 n (%) and the “Causally related AE grade ≥3: Dermatitis psoriasiform” value ([1]; Other Post-IO) was 0 n (%). For the same compound, the “Causally related AE grade ≥3: Diarrhea” value ([1]; Other Post-IO) was 0 n (%), the “Causally related AE grade ≥3: Dizziness” value ([1]; Other Post-IO) was 0 n (%) and the “Causally related AE grade ≥3: Dyspnea” value ([1]; Other Post-IO) was 1 (4.8) n (%). For the same compound, the “Causally related AE grade ≥3: Fatigue” value ([1]; Other Post-IO) was 1 (4.8) n (%), the “Causally related AE grade ≥3: Headache” value ([1]; Other Post-IO) was 0 n (%) and the “Causally related AE grade ≥3: Hyperglycemia” value ([1]; Other Post-IO) was 0 n (%). The “Causally related AE grade ≥3: Hypertension” value ([1]; Other Post-IO) was 0 n (%), the “Causally related AE grade ≥3: Hypophosphatemia” value ([1]; Other Post-IO) was 0 n (%) and the “Causally related AE grade ≥3: Insomnia” value ([1]; Other Post-IO) was 0 n (%). For the same compound, the “Causally related AE grade ≥3: Lipase increased” value ([1]; Other Post-IO) was 0 n (%), the “Causally related AE grade ≥3: Lymphocyte count decreased” value ([1]; Other Post-IO) was 1 (4.8) n (%) and the “Causally related AE grade ≥3: Myositis” value ([1]; Other Post-IO) was 0 n (%). For the same compound, the “Causally related AE grade ≥3: Nausea” value ([1]; Other Post-IO) was 0 n (%), the “Causally related AE grade ≥3: Neutrophil count decreased” value ([1]; Other Post-IO) was 0 n (%) and the “Causally related AE grade ≥3: Obliterative bronchiolitis” value ([1]; Other Post-IO) was 0 n (%). The “Causally related AE grade ≥3: Rash” value ([1]; Other Post-IO) was 0 n (%), the “Causally related AE grade ≥3: Sudden death” value ([1]; Other Post-IO) was 0 n (%) and the “Causally related AE grade ≥3: Type I diabetes mellitus” value ([1]; Other Post-IO) was 0 n (%). For the same compound, the “Causally related AE grade ≥3: Vomiting” value ([1]; Other Post-IO) was 0 n (%), the “≥Grade 3 causally related AE” value ([1]; Other Post-IO) was 1 (4.8) n (%) and the “Causally related AE grade ≥3: ALT increased” value ([1]; Total) was 0 n (%). The “Causally related AE grade ≥3: Abdominal pain” value ([1]; Total) was 2 (1.4) n (%), the “Causally related AE grade ≥3: Anemia” value ([1]; Total) was 4 (2.7) n (%) and the “Causally related AE grade ≥3: Arthralgia” value ([1]; Total) was 1 (0.7) n (%). For the same compound, the “Causally related AE grade ≥3: Blood creatinine increased” value ([1]; Total) was 0 n (%), the “Causally related AE grade ≥3: CRP increased” value ([1]; Total) was 1 (0.7) n (%) and the “Causally related AE grade ≥3: Dermatitis psoriasiform” value ([1]; Total) was 0 n (%). The “Causally related AE grade ≥3: Diarrhea” value ([1]; Total) was 1 (0.7) n (%), the “Causally related AE grade ≥3: Dizziness” value ([1]; Total) was 0 n (%) and the “Causally related AE grade ≥3: Dyspnea” value ([1]; Total) was 1 (0.7) n (%). The “Causally related AE grade ≥3: Fatigue” value ([1]; Total) was 6 (4.1) n (%), the “Causally related AE grade ≥3: Headache” value ([1]; Total) was 1 (0.7) n (%) and the “Causally related AE grade ≥3: Hyperglycemia” value ([1]; Total) was 0 n (%). For the same compound, the “Causally related AE grade ≥3: Hypertension” value ([1]; Total) was 2 (1.4) n (%), the “Causally related AE grade ≥3: Hypophosphatemia” value ([1]; Total) was 0 n (%) and the “Causally related AE grade ≥3: Insomnia” value ([1]; Total) was 1 (0.7) n (%). The “Causally related AE grade ≥3: Lipase increased” value ([1]; Total) was 0 n (%), the “Causally related AE grade ≥3: Lymphocyte count decreased” value ([1]; Total) was 1 (0.7) n (%) and the “Causally related AE grade ≥3: Myositis” value ([1]; Total) was 0 n (%). For the same compound, the “Causally related AE grade ≥3: Nausea” value ([1]; Total) was 1 (0.7) n (%), the “Causally related AE grade ≥3: Neutrophil count decreased” value ([1]; Total) was 0 n (%) and the “Causally related AE grade ≥3: Obliterative bronchiolitis” value ([1]; Total) was 0 n (%). The “Causally related AE grade ≥3: Rash” value ([1]; Total) was 0 n (%), the “Causally related AE grade ≥3: Sudden death” value ([1]; Total) was 1 (0.7) n (%) and the “Causally related AE grade ≥3: Type I diabetes mellitus” value ([1]; Total) was 0 n (%). The “Causally related AE grade ≥3: Vomiting” value ([1]; Total) was 2 (1.4) n (%), the “≥Grade 3 causally related AE” value ([1]; Total) was 19 (12.9) n (%) and the “Treatment-related AEs of grade 3 or greater severity, patients” value ([1]; all tumor cohorts) was 12.9%. The “Causally related AE grade ≥3: ALT increased” value ([1]; mCRPC IO-naïve) was 0 n (%), the “Causally related AE grade ≥3: Abdominal pain” value ([1]; mCRPC IO-naïve) was 1 (1.5) n (%) and the “Causally related AE grade ≥3: Anemia” value ([1]; mCRPC IO-naïve) was 3 (4.6) n (%). The “Causally related AE grade ≥3: Arthralgia” value ([1]; mCRPC IO-naïve) was 1 (1.5) n (%), the “Causally related AE grade ≥3: Blood creatinine increased” value ([1]; mCRPC IO-naïve) was 0 n (%) and the “Causally related AE grade ≥3: CRP increased” value ([1]; mCRPC IO-naïve) was 1 (1.5) n (%). The “Causally related AE grade ≥3: Dermatitis psoriasiform” value ([1]; mCRPC IO-naïve) was 0 n (%), the “Causally related AE grade ≥3: Diarrhea” value ([1]; mCRPC IO-naïve) was 0 n (%) and the “Causally related AE grade ≥3: Dizziness” value ([1]; mCRPC IO-naïve) was 0 n (%). For the same compound, the “Causally related AE grade ≥3: Dyspnea” value ([1]; mCRPC IO-naïve) was 0 n (%), the “Causally related AE grade ≥3: Fatigue” value ([1]; mCRPC IO-naïve) was 1 (1.5) n (%) and the “Causally related AE grade ≥3: Headache” value ([1]; mCRPC IO-naïve) was 1 (1.5) n (%). The “Causally related AE grade ≥3: Hyperglycemia” value ([1]; mCRPC IO-naïve) was 0 n (%), the “Causally related AE grade ≥3: Hypertension” value ([1]; mCRPC IO-naïve) was 0 n (%) and the “Causally related AE grade ≥3: Hypophosphatemia” value ([1]; mCRPC IO-naïve) was 0 n (%). For the same compound, the “Causally related AE grade ≥3: Insomnia” value ([1]; mCRPC IO-naïve) was 1 (1.5) n (%), the “Causally related AE grade ≥3: Lipase increased” value ([1]; mCRPC IO-naïve) was 0 n (%) and the “Causally related AE grade ≥3: Lymphocyte count decreased” value ([1]; mCRPC IO-naïve) was 0 n (%). The “Causally related AE grade ≥3: Myositis” value ([1]; mCRPC IO-naïve) was 0 n (%), the “Causally related AE grade ≥3: Nausea” value ([1]; mCRPC IO-naïve) was 1 (1.5) n (%) and the “Causally related AE grade ≥3: Neutrophil count decreased” value ([1]; mCRPC IO-naïve) was 0 n (%). The “Causally related AE grade ≥3: Obliterative bronchiolitis” value ([1]; mCRPC IO-naïve) was 0 n (%), the “Causally related AE grade ≥3: Rash” value ([1]; mCRPC IO-naïve) was 0 n (%) and the “Causally related AE grade ≥3: Sudden death” value ([1]; mCRPC IO-naïve) was 0 n (%). For the same compound, the “Causally related AE grade ≥3: Type I diabetes mellitus” value ([1]; mCRPC IO-naïve) was 0 n (%), the “Causally related AE grade ≥3: Vomiting” value ([1]; mCRPC IO-naïve) was 1 (1.5) n (%) and the “≥Grade 3 causally related AE” value ([1]; mCRPC IO-naïve) was 9 (13.8) n (%). The Tolerability ([1]; monotherapy and in combination with durvalumab, all patients) was “well tolerated”, the “Median PFS” value [2] was 10.1 weeks and the “PFS probability at 24 weeks” value [2] was 24.2%. The “PFS probability at 24 weeks” value ([2]; AZD4635 monotherapy or plus durvalumab, high blood-adenosine signature) was 48.9%, the “PFS probability at 24 weeks” value ([2]; AZD4635 monotherapy or plus durvalumab, low blood-adenosine signature) was 20.6% and the “Confirmed PSA responses” value [3] was 3.3%. The PSA50 response [3] was 5.0% and the Prostate-specific antigen responses ([3]; responders/evaluable) was 3/60.
